High-throughput results from PubChem BioAssay.
Only some compounds are listed: those with a hit (about 5.5% of all), similar ones and a draw of the others.
PostGolgi yeast: growth inhibition of a yeast mutant, post-Golgi transport screen; post-Golgi transport phenotypic cell assay; inhibition, % at 10 µM; actives 0.9% (n = 98,000); AID 739;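 further: yeast cells grown in 1536-well plates; yeast grown about 18 h at 30C before absorbance read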
HePTP inh: inhibitors of human HePTP phosphatase; recombinant HePTP phosphatase activity, OD absorbance; inhibition, % at 20 µM; actives 0.64% (n = 110,000); AID 521; in the data active means inhibition above about 50%;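 further: plate controls were vehicle for no effect and reference inhibitor for full effect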
Target sequence (P35236 whole entry, looked up): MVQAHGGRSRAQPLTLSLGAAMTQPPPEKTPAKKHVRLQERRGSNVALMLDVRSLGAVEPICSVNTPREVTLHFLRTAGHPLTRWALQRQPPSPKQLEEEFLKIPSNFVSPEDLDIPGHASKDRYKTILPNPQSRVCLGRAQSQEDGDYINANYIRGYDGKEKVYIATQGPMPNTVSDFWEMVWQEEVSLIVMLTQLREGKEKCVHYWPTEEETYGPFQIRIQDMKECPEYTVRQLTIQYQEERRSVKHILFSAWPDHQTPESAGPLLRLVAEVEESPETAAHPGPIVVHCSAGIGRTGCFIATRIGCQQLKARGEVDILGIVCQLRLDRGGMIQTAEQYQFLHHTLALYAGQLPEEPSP
Ecoli WT expand: growth inhibitors of E. coli BW25113 wild type; OD600 absorbance; growth inhibition, % at 100 µM; actives 0.15% (n = 98,000); AID 710;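 active means growth inhibition above about 50% at one test dose, limit read from the data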;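 further: growth measured after 20 h incubation at 37 °C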
PLAP activator: activators of human placental alkaline phosphatase | P05187 | purified PLAP enzyme, luminescent substrate read-out; active compounds read high | activation fold at 20 µM | actives 1.2% (n = 96,000) | AID 696; in the data active means activation fold above about 2
PostGolgi ctrl: inhibits growth of the yeast control strain; efflux-deficient yeast background strain, growth absorbance A615, 16 h; inhibition, % at 10 µM; actives 5% (n = 98,000)
tolC growth inh: E. coli tolC mutant growth inhibition; E. coli BW25113 tolC mutant growth, OD615; growth inhibition, % at 10 µM (by protocol); actives 2.2% (n = 65,000);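 active means growth inhibition at or above a cutoff equal to the mean over every tested compound plus 3 SD, cut at about 60% in these data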;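 further: growth measured after 20 h incubation at 37 °C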
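Assay system: tolC-deleted E. coli BW25113. Medium: kanamycin-containing LB broth (50 µg/mL). Dosing: 10 µM final, single dose. Timing: bacterial growth with compound for 20 h at 37 °C. Detection: A615 absorbance measurement. Read-out basis: growth inhibition in percent.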
* marks the source's active call; other numbers are inactive results; . = no result given. Unless noted, no stated cut-off is given here; in the data, active means inhibition above about 30%; inactive means the rest.

SMILES	PostGolgi yeast	HePTP inh	Ecoli WT expand	PLAP activator	PostGolgi ctrl	tolC growth inh
O=c1cc(C(Cl)(Cl)Cl)oc2c1ccc1ccccc12	17	.	3	0.8	53*	.
COc1ccc(C2CC(C(F)(F)F)n3nc(C(=O)Nc4ccc(F)cc4F)c(Cl)c3N2)cc1OC (stereo unspecified)	.	8	.	.	.	.
CC(C)COn1c(=S)[nH]c2ccccc2c1=O	1	.	-3	0.9	38*	.
NC1=NC2(CCN(Cc3ccccc3)CC2)n2c(nc3ccccc32)N1	5	2	3	2.6*	-2	4
O=C(NN1C(=O)/C(=C/c2ccccc2)SC1=S)c1cccnc1	.	8	.	.	.	.
COc1ccc(C(=O)Nc2ccc(S(=O)(=O)N3CCCCC3C)cc2)c(OC)c1OC (stereo unspecified)	1	-3	-12	1	4	66*
CCc1nnc(NC(=O)C2Cc3ccccc3CN2S(=O)(=O)c2ccc(C)cc2)s1 (stereo unspecified)	5	.	1	1.2	41*	.
O=c1[nH]c(=S)[nH]c(O)c1C(c1ccncc1)c1c(O)[nH]c(=S)[nH]c1=O	.	6	.	.	.	.
COc1ccc(C(=O)Oc2c(CN3CCOCC3)cc(Cl)c3cccnc23)cc1	-6	-6	7	2*	19	26
C=CCn1c(-c2ccccc2C)n[nH]c1=S	.	11	.	.	.	.
Clc1cccc(-c2nc(NCc3cccnc3)c3ccccc3n2)c1	27	.	-7	0.8	72*	.
CC(C)CNC(=O)CN(c1cccc(C(F)(F)F)c1)S(C)(=O)=O	.	-2	.	.	.	.
COc1ccc(OCCCc2c(C)n[nH]c2C)cc1	2	.	4	2.3*	1	.
CCn1c(SCC(=O)N2CCN(c3ccc(F)cc3)CC2)nc2ccccc2c1=O	2	5	-4	1.1	37*	12
CCOc1cc(C2C(C(=O)OC(C)C)=C(C)N=C3SCCC(=O)N32)ccc1OC(C)=O (stereo unspecified)	-1	5	3	1.4	39*	-8
O=[N+]([O-])c1cc(S(=O)(=O)C(F)(F)F)ccc1Sc1nc2ccccc2[nH]1	27	.	23	1.1	70*	.
CC1CCN(S(=O)(=O)c2ccc(NC(=O)Cc3ccccc3)cc2)CC1	-6	.	-11	1.7	39*	.
COc1cc(C(=O)Oc2ccccc2/C=N/NC(=O)c2ccc(Cl)cc2Cl)cc(OC)c1OC	9	.	-10	2.3*	18	.
COc1ccc(C(=O)c2cn[nH]c2-c2cc(Cl)ccc2O)cc1	2	-11	-3	2.2*	16	23
CCCOC(=O)c1c(NC(=O)c2ccccc2OC)sc2c1CCC(C)C2 (stereo unspecified)	.	16	.	.	.	.
CC(=O)Nc1ccc(S(=O)(=O)NNC(=O)c2ccccc2Cl)cc1	.	-2	.	.	.	.
Cc1c(OCC(=O)OCc2ccccc2)ccc2c3c(c(=O)oc12)CCC3	.	5	.	.	.	.
COc1ccccc1NC(=O)CN1CCN(C2c3ccccc3-c3ccccc32)CC1	3	-10	-13	1.8	27	34
CCOC(=O)c1c(C)oc2cc(Br)c(O)c(Br)c12	-7	1	10	1.1	52*	41
CC(C)c1ccc(N2C(=O)NC(=O)/C(=C/c3ccc([N+](=O)[O-])o3)C2=O)cc1	.	88*	.	.	.	.
SMILES	PostGolgi yeast	HePTP inh	Ecoli WT expand	PLAP activator	PostGolgi ctrl	tolC growth inh
COC(=O)C(c1ccccc1)c1ccccc1	.	-14	.	.	.	.
CC1(C)Cc2c(C#N)c(N3CCN(C(=O)c4ccco4)CC3)nc(-c3ccco3)c2CS1	6	4	-19	.	21	15
O=C(CSc1nc2ccccc2o1)Nc1nc2ccccc2s1	-4	2	-4	0.9	-6	33
CN1CCN(c2ccc(/C=C3\Sc4ccccc4C3=O)cc2[N+](=O)[O-])CC1	.	11	.	.	.	.
CC(Cc1cccs1)NC(=O)Nc1ccc(Cl)cc1 (stereo unspecified)	16	.	10	1	12	.
c1ccc(-c2nc(NCc3cccnc3)c3ccccc3n2)cc1	9	.	18	0.8	9	.
CCN1C(=O)/C(=C/c2nc3ccccc3c(=O)n2-c2cccc(C)c2)c2ccccc21	.	-4	.	.	.	.
CN(Cc1ccccc1)c1ncnc2c1cnn2-c1ccccc1	6	1	-15	1.2	28	92*
O=C(NCCCN1CCc2ccccc2C1)Nc1ccc(Br)cc1	6	.	26	2.3*	19	.
Cc1ccccc1-n1nnnc1SC1CCOC1=O (stereo unspecified)	-2	-4	3	1.3	35*	-5
Cc1c(-c2nc(N)nc(Nc3ccccc3F)n2)oc2ccccc12	13	4	-8	1.3	35*	18
COc1ccc(NC(=O)COc2ccc(Cl)cc2Cl)cc1	.	2	.	.	.	.
COC(=O)c1c(C)oc2c1cc(NS(=O)(=O)c1cccs1)c1ccccc12	0	.	-3	1.6	38*	.
O=c1c2c(nc3cc(-c4ccco4)[nH]n13)CCS2	.	100*	.	.	.	.
N#CC(C#N)=Cc1cn(-c2ncc(C(F)(F)F)cc2Cl)c2ccccc12	21	.	-7	1	43*	.
O=C(Nc1ccccc1F)C1CC(=O)N(c2cccc([N+](=O)[O-])c2)C1 (stereo unspecified)	.	5	.	.	.	.
O=C(c1ccc(Cl)cc1)N1CCCC(c2ccccc2)=N1	14	.	2	0.9	36*	.
S=c1[nH]nc(-c2cccnc2)n1/N=C/c1cccs1	4	.	1	1	27	.
Cc1ccc(-c2c3c(nc4sc(C(N)=O)c(N)c24)CCC3)cc1	5	.	4	0.9	50*	.
Cc1occc1C(=O)Nc1ccc([N+](=O)[O-])cc1Cl	.	5	.	.	.	.
Cn1c(-c2ccc3c(c2)OCO3)cnc1NC(=O)CCC(=O)NCCc1ccccc1	-4	5	-6	1.4	34*	-8
Oc1ccc2ccccc2c1C1Nc2cccc3cccc(c23)N1	-2	.	-1	1.1	37*	.
O=C(c1cnn2c(C(F)(F)F)cc(-c3ccc4c(c3)OCO4)nc12)N1CCOCC1	.	1	.	.	.	.
O=S(=O)(Nc1cccc2cccnc12)c1ccc(S(=O)(=O)N2CCCC2)cc1	7	8	-4	1.1	10	81*
Clc1ccc(OCc2nn3c(C4CCCCC4)nnc3s2)cc1	12	1	-7	1.2	42*	97*
CC1Cc2ccccc2N1C(=O)CSc1nnc(CNc2ccccc2)o1 (stereo unspecified)	0	-2	0	0.9	37*	-15
Cc1sc(NC(=O)c2ccco2)c(C(c2ccncc2)N2CCOCC2)c1C (stereo unspecified)	-4	-2	0	1	33*	10
COc1ccc(N(CC(=O)Nc2ccc(Br)cc2)S(=O)(=O)c2ccc(C)cc2)cc1	.	-12	.	.	.	.
O=C(Nc1ccc(O)c(-c2nc3ccccc3s2)c1)c1cc([N+](=O)[O-])ccc1Cl	.	4	.	.	.	.
